In ChEMBL document CHEMBL1212938, “Inhibition of mycobacterial replication by pyrimidines possessing various C-5 functionalities and related 2'-deoxynucleoside analogues using in vitro and in vivo models” (J Med Chem, 2010):
In brackets after ≈: the same amount, converted by molar mass. Activity calls are given as the source filed them. The rule behind the calls is not given here.

Key:
Bacillus subtilis = assay: Antibacterial activity against Bacillus subtilis at 100 ug/ml after 16 to 20 hrs by broth microdilution method; format: functional, organism-based
Streptococcus pneumoniae = assay: Antibacterial activity against Streptococcus pneumoniae at 100 ug/ml after 16 to 20 hrs by broth microdilution method; format: functional, organism-based
Salmonella typhimurium = assay: Antibacterial activity against Salmonella Typhimurium at 100 ug/ml after 16 to 20 hrs by broth microdilution method; format: functional, organism-based; conditions: Salmonella enterica subsp. enterica serovar Typhimurium
Escherichia coli = assay: Antibacterial activity against Escherichia coli at 100 ug/ml after 16 to 20 hrs by broth microdilution method; format: functional, organism-based
Proteus vulgaris = assay: Antibacterial activity against Proteus vulgaris at 100 ug/ml after 16 to 20 hrs by broth microdilution method; format: functional, organism-based
Pseudomonas aeruginosa = assay: Antibacterial activity against Pseudomonas aeruginosa at 100 ug/ml after 16 to 20 hrs by broth microdilution method; format: functional, organism-based
[1] = system: Staphylococcus epidermidis; assay: Antibacterial activity against Staphylococcus epidermidis after 16 to 20 hrs by broth microdilution method; format: functional
Summary of the method: (§1)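 Broth microdilution MIC. Exponentially growing bacteria diluted in sterile liquid medium to a final inoculum of 1 × 10⁴ CFU/mL, cultured with serial compound dilutions for 16-20 h. MIC taken as the lowest inhibitory concentration.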

Staphylococcus aureus [2] = assay: Antibacterial activity against Staphylococcus aureus after 16 to 20 hrs by broth microdilution method; format: functional; summary of the method: as §1
Streptococcus pyogenes [3] = assay: Antibacterial activity against Streptococcus pyogenes after 16 to 20 hrs by broth microdilution method; format: functional; summary of the method: as §1
Enterococcus faecalis [4] = assay: Antibacterial activity against Enterococcus faecalis after 16 to 20 hrs by broth microdilution method; format: functional; summary of the method: as §1
Listeria monocytogenes [5] = assay: Antibacterial activity against Listeria monocytogenes after 16 to 20 hrs by broth microdilution method; format: functional; summary of the method: as §1
[6] = system: Mycobacterium tuberculosis; assay: Antitubercular activity against Mycobacterium tuberculosis H37Ra after 6 days by microplate alamar blue assay; format: functional; conditions: 144 h
Summary of the method: (§2)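 MABA run in 7H9GC medium, with drug diluted from DMSO stocks made at 100× the highest final concentration. Final levels were 100, 50, 10, 5, 2.5 and 1 μg/mL in triplicate, and the experiment was done three times. Inoculum was 2.5 × 10⁵ CFU/mL final. Alamar Blue plus Tween-80 was added once bacteria-only control wells turned pink, from day 6 on, and plates were read visually and by fluorescence after 24 h. Visual MIC is the lowest concentration preventing the blue-to-pink change. Mean percent inhibition was taken relative to bacteria-only and medium-only wells.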

[7] = system: Mycobacterium tuberculosis; assay: Antitubercular activity against Mycobacterium tuberculosis H37Ra at 100 ug/ml after 6 days by microplate alamar blue assay; format: functional; conditions: 144 h; summary of the method: as §2
[8] = system: Mycobacterium tuberculosis; assay: Antitubercular activity against Mycobacterium tuberculosis H37Ra at 50 ug/ml after 6 days by microplate alamar blue assay; format: functional; conditions: 144 h; summary of the method: as §2
[9] = system: Mycobacterium tuberculosis; assay: Antitubercular activity against Mycobacterium tuberculosis H37Ra at 10 ug/ml after 6 days by microplate alamar blue assay; format: functional; conditions: 144 h; summary of the method: as §2
[10] = system: Mycobacterium tuberculosis; assay: Antitubercular activity against Mycobacterium tuberculosis H37Ra at 2.5 to 5 ug/ml after 6 days by microplate alamar blue assay; format: functional; summary of the method: as §2
[11] = Cytotoxicity against human HuH7 cells assessed as cell viability at 200 ug/ml after 2 days by XTT assay; format: cell-based; conditions: huh-7, 48 h
Summary of the method: (§3)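 Huh-7 cells seeded at 1 × 10⁵ cells/well and left to attach 6-8 h. Medium then replaced with compound at 200, 100, 50, 10 or 1 μg/mL, with a DMSO control, and incubated 2 days at 37 °C. Viability by XTT, absorbance read at 450-500 nm.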

[12] = Cytotoxicity against human HuH7 cells assessed as cell viability at > 200 ug/ml after 2 days by [3H]thymidine incorporation assay; format: cell-based; conditions: huh-7, 48 h
Staphylococcus aureus [13] = assay: Antibacterial activity against Staphylococcus aureus at 100 ug/ml after 16 to 20 hrs by broth microdilution method; format: functional, organism-based
[14] = system: Staphylococcus epidermidis; assay: Antibacterial activity against Staphylococcus epidermidis at 100 ug/ml after 16 to 20 hrs by broth microdilution method; format: functional, organism-based
Enterococcus faecalis [15] = assay: Antibacterial activity against Enterococcus faecalis at 100 ug/ml after 16 to 20 hrs by broth microdilution method; format: functional, organism-based
Streptococcus pyogenes [16] = assay: Antibacterial activity against Streptococcus pyogenes at 100 ug/ml after 16 to 20 hrs by broth microdilution method; format: functional, organism-based
Listeria monocytogenes [17] = assay: Antibacterial activity against Listeria monocytogenes at 100 ug/ml after 16 to 20 hrs by broth microdilution method; format: functional, organism-based
[18] = Cytotoxicity against human HuH7 cells assessed as cell viability after 2 days by XTT assay; format: cell-based, Huh-7; summary of the method: as §3
[19] = system: Mycobacterium tuberculosis; assay: Antitubercular activity against Mycobacterium tuberculosis H37Ra infected in BALB/c mouse assessed as reduction of CFU counts in lungs at 50 mg/kg, ip administered 5 days after infection for 25 days measured after 3 days last dose; format: functional, organism-based; parameters: dose 50 mg/kg
Summary of the method: (§4)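 Female BALB/c mice, 5–6 weeks old, were infected iv via the tail vein with about 2.5 × 10⁵ CFU of H37Ra in PBS, 5 per group. From day 5, drug was given ip at 50 mg/kg, 5 days/week, for 25 treatment days, in 10% DMSO–saline or poly(ethylene glycol) methyl ether. Controls received diluent only. Three days after the last dose, lung, liver and spleen homogenates were plated on 7H11 agar at 37 °C for up to 4 weeks. Colony counts were done blinded.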

[20] = system: Mycobacterium tuberculosis; assay: Antitubercular activity against Mycobacterium tuberculosis H37Ra infected in BALB/c mouse assessed as reduction of CFU counts in liver at 50 mg/kg, ip administered 5 days after infection for 25 days measured after 3 days last dose; format: functional, organism-based; parameters: dose 50 mg/kg; summary of the method: as §4
[21] = system: Mycobacterium tuberculosis; assay: Antitubercular activity against Mycobacterium tuberculosis H37Ra infected in BALB/c mouse assessed as reduction of CFU counts in spleen at 50 mg/kg, ip administered 5 days after infection for 25 days measured after 3 days last dose; format: functional, organism-based; parameters: dose 50 mg/kg; summary of the method: as §4
Mus musculus = assay: Toxicity in Mycobacterium tuberculosis H37Ra infected in BALB/c mouse assessed as adverse effect at 50 mg/kg, ip administered 5 days after infection for 25 days; format: organism-based; parameters: dose 50 mg/kg, route intraperitoneal; conditions: in vivo
Summary of the method: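 BALB/c mice infected with H37Ra were given 50 mg/kg ip in 10% DMSO–saline from day 5 post-infection, 5 days/week, over 25 treatment days. They were monitored for weight loss and behavioural changes and examined by gross necropsy after euthanasia.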

[22] = system: Mycobacterium tuberculosis; assay: Antitubercular activity against Mycobacterium tuberculosis H37Ra at 5 ug/ml after 6 days by microplate alamar blue assay; format: functional; conditions: 144 h; summary of the method: as §2

SMILES	Activity (Bacillus subtilis)	Activity (Streptococcus pneumoniae)	Activity (Salmonella typhimurium)	Activity (Escherichia coli)	Activity (Proteus vulgaris)	Activity (Pseudomonas aeruginosa)	MIC50 [6] [µg/mL]	inhibition at 100 µg/mL [7] [%]	inhibition at 50 µg/mL [8] [%]	inhibition at 10 µg/mL [9] [%]	inhibition (INH) [10] [%]	Activity [11]	Activity [12]	Activity (Staphylococcus aureus [13])	Activity [14]	Activity (Enterococcus faecalis [15])	Activity (Streptococcus pyogenes [16])	Activity (Listeria monocytogenes [17])	Activity [19]	Activity [20]	other results
CCCCCC#Cc1c[nH]c(=O)[nH]c1=O	inactive	inactive	inactive	inactive	inactive	inactive															MIC90 [1]: 10 µg/mL (≈ 48.5 µM); MIC90 (Staphylococcus aureus [2]): 50 µg/mL (≈ 242 µM); MIC90 (Streptococcus pyogenes [3]): 50 µg/mL (≈ 242 µM); MIC90 (Enterococcus faecalis [4]): 50 µg/mL (≈ 242 µM); MIC90 (Listeria monocytogenes [5]): 50 µg/mL (≈ 242 µM)
O=c1[nH]c(=O)n([C@H]2C[C@H](O)[C@@H](CO)O2)cc1C#Cc1ccccn1	inactive	inactive	inactive	inactive	inactive	inactive	2.5 (≈ 7.59 µM)	90	78	68	50	Non-toxic	Non-toxic	inactive	inactive	inactive	inactive	inactive			
Nc1nc(=O)n([C@H]2C[C@H](O)[C@@H](CO)O2)cc1C#Cc1ccccn1	inactive	inactive	inactive	inactive	inactive	inactive	2.5 (≈ 7.61 µM)	90	90	70	50	Non-toxic	Non-toxic	inactive	inactive	inactive	inactive	inactive	Active	Active	Activity ([18]; huh-7, 48 h): Non-toxic; Activity [21]: Active; Activity (Mus musculus): Non-toxic
O=c1[nH]cc(C#Cc2ccccn2)c(=O)[nH]1	inactive	inactive	inactive	inactive	inactive	inactive	5 (≈ 23.5 µM)	90	70	60		Non-toxic	Non-toxic	inactive	inactive	inactive	inactive	inactive	Active	Active	inhibition at 5 µg/mL [22]: 50%; CC50 at 48 h ([18]; HuH7 cells): > 100 µg/mL; Activity [21]: Active; Activity (Mus musculus): Non-toxic
